Test [1] relates to Aorta. The experiment in a line: Antioxidant activity in Sprague-Dawley rat thoracic aorta assessed as superoxide levels at 10 uM by lucigenin-enhanced chemiluminescence assay relative to control. In kind it is functional. The method in brief: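 Male Sprague-Dawley aortic rings incubated 45 min at 37 °C, pH 7.4, in Krebs-HEPES with DETCA 3 mM (inactivates SOD), NADPH 100 µM and flavonol 10 µM (DMSO 1%). Rings then moved to wells containing lucigenin 50 µM and NADPH 100 µM, and photon emission counted. Counts normalized to dry tissue weight (dried 48 h, 65 °C), expressed as % of vehicle; n = rats.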

For test [2], the system named is Aorta. The experiment in a line: DPPH scavenging activity in Sprague-Dawley rat thoracic aorta at 100 uM relative to control. It is filed as functional. The method in brief:
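Cell-free DPPH radical scavenging. Flavonol in DMSO mixed 1:1 with 0.1 mM DPPH in methanol, 10 min at room temperature in the dark, absorbance read at 560 nm. Level = (A flavonol/A DPPH) × 100, as % of vehicle.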
For orientation: The DPPH test is a chemical assay of radical scavenging.

In test [3] the test system is Aorta. Description: Vascular activity in KPSS precontracted Sprague-Dawley rat thoracic aorta assessed as endothelium dependent relaxation. In kind it is functional, tissue-based. More on the design: Activity: concentration or dose not given beside the values. The settings on record: for EC50: Rattus norvegicus, Sprague-Dawley, Thoracic aorta.
Test [4] relates to Aorta. The experiment in a line: Vasorelaxant activity against U46619-induced contraction in endothelium-denuded Sprague-Dawley rat thoracic aorta. In kind it is functional, tissue-based. The arrangement: Activity: scale not given: the % may be the effect or the level left. The settings on record: for EC50: Rattus norvegicus, Sprague-Dawley, Thoracic aorta.
The subject of test [5] is Aorta. The experiment in a line: Effect on acetylcholine-induced vasorelaxation in xanthine/xanthine oxidase exposed Sprague-Dawley rat thoracic aorta. It is filed as functional, tissue-based. More on the design: Activity: scale not given: the % may be the effect or the level left. The note with it: for EC50: Rattus norvegicus, Sprague-Dawley, Thoracic aorta. The method in brief:
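Aortic rings incubated with xanthine oxidase 0.016 U/mL for 30 min, then flavonol 30 µM for 20 min, then xanthine 100 µM for 10 min. Rings then precontracted with U46619 and cumulative acetylcholine concentration-response curves recorded. Relaxation given as % of U46619 precontraction; mean ± SEM, n = rats.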

Test [6] deals with Aorta. Description: Vasorelaxant activity against KCl-induced contraction in endothelium-denuded Sprague-Dawley rat thoracic aorta. In kind it is functional, tissue-based. The arrangement: Activity: scale not given: the % may be the effect or the level left. The settings on record: for EC50: Rattus norvegicus, Sprague-Dawley, Thoracic aorta.
Test [7] concerns Aorta. The experiment in a line: Effect on acetylcholine-induced vasorelaxation in pyrogallol exposed Sprague-Dawley rat thoracic aorta. In kind it is functional, tissue-based. The settings on record: for EC50: Rattus norvegicus, Sprague-Dawley, Thoracic aorta. The arrangement: Activity: scale not given: the % may be the effect or the level left. In short, it runs like this: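 Endothelium-intact male Sprague-Dawley aortic rings in organ baths with nifedipine 30 nM. Pretreated 20 min with pyrogallol 30 µM, alone or with flavonol 30 µM (15% DMSO/85% methanol), or vehicle. Rings precontracted with U46619 1–10 nM to about 50% of the 123 mM KCl response, then cumulative acetylcholine curves run. Relaxation given as % of precontraction; mean ± SEM, n = rats.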

In test [8] the test system is Aorta. Description: Vasorelaxant activity against U46619-induced contraction in endothelium-intact Sprague-Dawley rat thoracic aorta. It is filed as functional, tissue-based. More on the design: Activity: scale not given: the % may be the effect or the level left. The note with it: for EC50: Rattus norvegicus, Sprague-Dawley, Thoracic aorta.
Test [9] deals with Aorta. Description: Vasorelaxant activity against KCl-induced contraction in endothelium-intact Sprague-Dawley rat thoracic aorta. The settings on record: for EC50: Rattus norvegicus, Sprague-Dawley, Thoracic aorta. It is filed as functional, tissue-based. More on the design: Activity: scale not given: the % may be the effect or the level left.

Broadly, the EC50 is the concentration giving half of the maximal effect.

Consider `O=c1c(O)c(-c2cccc(Cl)c2)oc2ccccc12`, for which the Activity came out at 75% in the test on Aorta [1], 87% in the test with Aorta [2] and 53% in the test with Aorta [3]. Besides, the EC50 with Aorta [3] was 6.76 µM.

In the case of `O=c1c(O)c(-c2ccc(O)c(O)c2)oc2ccccc12`, the Activity with Aorta [4] worked out at 100%; in the test on Aorta [5], 84%; in the test with Aorta [1], 27%; in the test with Aorta [6] it was 100%; in the test on Aorta [7] it was 81%; in the test with Aorta [2], 36%. Further, the Activity in the test on Aorta [3] is 102%; with Aorta [8] it was 101%; with Aorta [9], 100%. Further, the EC50 in the test on Aorta [4] is 3.02 µM; with Aorta [5] it was 55 nM; in the test on Aorta [6], 6.31 µM; in the test on Aorta [7], 64.6 nM; in the test on Aorta [3] it was 5.01 µM; in the test with Aorta [8] it was 1350 nM. The response in the test on Aorta [9] was half-maximal at 5.5 µM (EC50).

`O=c1c(O)c(-c2ccccc2)oc2ccccc12` [FLAVONOL]: the Activity came to 70% in the test on Aorta [1], 83% with Aorta [2] and 91% in the test with Aorta [3]. Also, the EC50 with Aorta [3] was 7.59 µM.

Turning to `O=c1c(O)c(-c2ccc(Cl)cc2)oc2ccccc12`, the figures for the Activity with Aorta [1], in the test on Aorta [2] and with Aorta [3] were 100%, 93% and 37%, respectively. Also, the EC50 in the test with Aorta [3] was 8.13 µM.

As for `COc1cc(-c2oc3ccccc3c(=O)c2O)ccc1O`, the Activity in the test on Aorta [4] came to 100%; in the test with Aorta [5], 62%; in the test on Aorta [1] it was 106%; in the test with Aorta [6], 93%; in the test on Aorta [7], 42%; in the test on Aorta [2] it was 24%. The results for the Activity in the test with Aorta [3], in the test with Aorta [8] and in the test on Aorta [9] were 98%, 101% and 100%, respectively. Also, the EC50 in the test with Aorta [4] was 1.66 µM; with Aorta [5], 89.1 nM; in the test on Aorta [6], 5.62 µM; with Aorta [7], 275 nM; in the test with Aorta [3] it was 4.47 µM; in the test with Aorta [8], 871 nM. This molecule showed an EC50 in the test with Aorta [9] of 4.79 µM.

`O=c1c(O)c(-c2cccc(O)c2)oc2ccccc12`: the Activity in the test with Aorta [1] is 78%; in the test with Aorta [2], 87%; in the test on Aorta [3] it was 98%. The EC50 in the test with Aorta [3] was 3.24 µM.

With `O=c1c(O)c(-c2ccc(O)cc2)oc2ccccc12`, the Activity with Aorta [4] was determined as 102%; in the test on Aorta [1] it was 74%; in the test on Aorta [6], 92%; with Aorta [2] it was 32%; with Aorta [3], 99%; in the test on Aorta [8], 100%. In the test with Aorta [9], this molecule returned an Activity of 95%. Also, the concentration giving a half-maximal response (EC50) in the test on Aorta [4] is 3.16 µM; with Aorta [6], 5.5 µM; with Aorta [3], 4.68 µM; with Aorta [8] it was 1660 nM; in the test with Aorta [9] it was 5.13 µM.

As for `O=c1c(O)c(-c2cccc(C(F)(F)F)c2)oc2ccccc12`, the Activity amounted to 80% in the test with Aorta [1], 89% with Aorta [2] and 23% in the test on Aorta [3]. For the same molecule, the EC50 in the test on Aorta [3] is 115 µM.

In the case of `Cc1cc(-c2oc3ccccc3c(=O)c2O)ccc1O`, the results for the Activity in the test with Aorta [1], with Aorta [2] and in the test on Aorta [3] were 105%, 25% and 98%, respectively. For the same molecule, the EC50 in the test with Aorta [3] was 4.37 µM.

As for `O=c1c(O)c(-c2ccc(O)c(Br)c2)oc2ccccc12`, the Activity worked out at 96% in the test with Aorta [1], 23% in the test with Aorta [2] and 100% in the test with Aorta [3]. Further, the EC50 with Aorta [3] is 2.51 µM.

Regarding `Cc1ccc(-c2oc3ccccc3c(=O)c2O)cc1`, the Activity with Aorta [1] turned out to be 101%; with Aorta [2], 76%; in the test with Aorta [3] it was 13%.

For `COc1ccc(-c2oc3ccccc3c(=O)c2O)cc1`, the Activity in the test on Aorta [1] stood at 89%; with Aorta [2], 51%; with Aorta [3], 16%.

Regarding `COc1cccc(-c2oc3ccccc3c(=O)c2O)c1`, the Activity was 93% in the test with Aorta [4]; 74% in the test on Aorta [1]; 86% in the test with Aorta [6]; 71% in the test with Aorta [2]; 79% in the test with Aorta [3]; 101% in the test on Aorta [8]. The molecule further gave an Activity with Aorta [9] of 87%. Moreover, the EC50 in the test with Aorta [4] is 3.72 µM; in the test on Aorta [6], 8.91 µM; in the test on Aorta [3] it was 7.08 µM; with Aorta [8], 3020 nM; in the test on Aorta [9] it was 7.76 µM.

Consider `O=c1c(O)c(-c2ccc(C(F)(F)F)cc2)oc2ccccc12`, for which the figures for the Activity with Aorta [1], in the test with Aorta [2] and with Aorta [3] were 85%, 90% and 6%, respectively.

With `CC(C)(C)c1ccc(-c2oc3ccccc3c(=O)c2O)cc1`, the Activity in the test with Aorta [1] is 111%; in the test with Aorta [2], 71%; in the test with Aorta [3], 10%.

`O=c1c(O)c(-c2ccc(O)c(C(F)(F)F)c2)oc2ccccc12`: the Activity was determined as 109% with Aorta [1], 26% with Aorta [2] and 77% with Aorta [3]. For the same molecule, the EC50 in the test with Aorta [3] is 16.6 µM.

`Cc1cccc(-c2oc3ccccc3c(=O)c2O)c1`: the Activity in the test with Aorta [1] is 85%; in the test with Aorta [2] it was 80%; with Aorta [3] it was 37%. The EC50 in the test on Aorta [3] was 74.1 µM.

For the molecule `CC(C)(C)c1cc(-c2oc3ccccc3c(=O)c2O)ccc1O`, the figures for the Activity in the test on Aorta [1], in the test with Aorta [2] and in the test with Aorta [3] were 108%, 26% and 38%, respectively. In the test on Aorta [3], the 50% effective concentration (EC50) was 4.68 µM.
